Measurements: ChEMBL document CHEMBL1133734, “Synthesis and evaluation of nitroheterocyclic phosphoramidates as hypoxia-selective alkylating agents” (2000)

Experiments:
B16 = test: Tested in vitro for cytotoxicity against B16 murine melanoma cells; assay type: functional, Mus musculus
In short: (§1)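 Clonogenic assay. Cells were suspended in unsupplemented medium at 2-30 000 cells/mL and exposed 2 h at 37 °C, 5% CO2 to 1-400 µM drug (final), with the top dose chosen to give >99% kill. Drug stocks were made in medium or ethanol. After washing, cells were plated at 2-3 dilutions. Colonies of ≥50 cells were stained with crystal violet at 8 days (B16) or 14 days (MCF-7). LC99 was taken by linear regression of log surviving fraction vs concentration.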

MCF7-CP = test: Tested in vitro for cytotoxicity against MCF-7/CP 4-hydroperoxycyclophosphamide-resistant human breast cancer cells; assay type: functional; in short: as §1
MCF7 = test: Tested in vitro for cytotoxicity against MCF-7/WT wild-type human breast cancer cells; assay type: functional; in short: as §1
HT-29 [1] = test: Tested in vitro for cytotoxicity against HT-29 human colon carcinoma cells under aerobic condition; assay type: functional
In short: (§2)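 HT-29 colon cells were grown in α-MEM with 10% FBS and given a 4-h drug exposure under aerobic or hypoxic conditions in a clonogenic assay run in duplicate. The top dose was chosen to give >99% kill. LC99 (1% colony survival versus untreated controls) was taken by linear regression of log surviving fraction vs drug concentration.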

HT-29 [2] = test: Tested in vitro for cytotoxicity against HT-29 human colon carcinoma cells under hypoxic condition; assay type: functional; in short: as §2
[3] = Ratio of lethal conc. under aerobic to hypoxic condition in HT-29 cells; assay type: functional
In short: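 HT-29 hypoxic selectivity. Aerobic and hypoxic LC99 values (concentration cutting clonogenic survival by 2 log units) come from the log-linear portion of each survival curve after 4-h drug treatment, assayed in duplicate. The ratio is aerobic LC99 over hypoxic LC99.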

O=P(OCc1ccco1)(N(CCCl)CCCl)N(CCCl)CCCl
LC99 (B16): 53 µM
LC99 (MCF7-CP): 230 µM
LC99 (MCF7): 300 µM

O=P(OCc1cccs1)(N(CCCl)CCCl)N(CCCl)CCCl
LC99 (B16): 120 µM
LC99 (MCF7-CP): 205 µM
LC99 (MCF7): 211 µM

O=[N+]([O-])c1ccc(COP(=O)(N(CCBr)CCBr)N(CCBr)CCBr)o1
LC99 (B16): 1.7 µM
LC99 (MCF7-CP): 2.3 µM
LC99 (MCF7): 1.9 µM

Cn1c([N+](=O)[O-])cnc1COP(=O)(N(CCCl)CCCl)N(CCCl)CCCl
LC99 (B16): 150 µM
LC99 (HT-29 [1]): >600 µM
LC99 (HT-29 [2]): 28 µM
LC99 (MCF7-CP): >600 µM
LC99 (MCF7): >600 µM
Ratio [3]: >20

N#Cc1cc(COP(N)(=O)N(CCBr)CCBr)sc1[N+](=O)[O-] (stereo not drawn)
LC99 (B16): 0.45 µM
LC99 (HT-29 [1]): 0.62 µM
LC99 (HT-29 [2]): 0.22 µM
LC99 (MCF7-CP): 0.24 µM
LC99 (MCF7): 0.11 µM
Ratio [3]: 2.8

CN(C)c1cc(COP(N)(=O)N(CCBr)CCBr)sc1[N+](=O)[O-] (stereo not drawn)
LC99 (B16): 52 µM
LC99 (HT-29 [1]): 180 µM
LC99 (HT-29 [2]): 8.9 µM
LC99 (MCF7-CP): 110 µM
LC99 (MCF7): 88 µM
Ratio [3]: 20

O=[N+]([O-])c1ccc(COP(=O)(N(CCCl)CCCl)N(CCCl)CCCl)o1
LC99 (B16): 9.3 µM
LC99 (HT-29 [1]): 12 µM
LC99 (HT-29 [2]): 3.4 µM
LC99 (MCF7-CP): 22 µM
LC99 (MCF7): 20 µM
Ratio [3]: 3.5

O=[N+]([O-])c1ccc(COP(=O)(N(CCCl)CCCl)N(CCCl)CCCl)s1
LC99 (B16): 5.1 µM
LC99 (HT-29 [1]): 10.8 µM
LC99 (HT-29 [2]): 6.2 µM
LC99 (MCF7-CP): 6.5 µM
LC99 (MCF7): 7.9 µM
Ratio [3]: 1.7

NP(=O)(OCc1cc(Br)c([N+](=O)[O-])s1)N(CCBr)CCBr (stereo not drawn)
LC99 (B16): 0.44 µM
LC99 (HT-29 [1]): 0.91 µM
LC99 (HT-29 [2]): 0.25 µM
LC99 (MCF7-CP): 1.3 µM
LC99 (MCF7): 0.62 µM
Ratio [3]: 3.6

O=[N+]([O-])c1ccc(COP(=O)(N(CCBr)CCBr)N(CCBr)CCBr)s1
LC99 (B16): 1.1 µM
LC99 (MCF7-CP): 1.9 µM
LC99 (MCF7): 2.4 µM

O=P1(N(CCCl)CCCl)NC(OO)CCO1 (stereo not drawn) [PERFOSFAMIDE]
LC99 (B16): 11 µM
LC99 (MCF7-CP): 145 µM
LC99 (MCF7): 14 µM

Cn1c(COP(=O)(N(CCBr)CCBr)N(CCBr)CCBr)ccc1[N+](=O)[O-]
LC99 (B16): 14 µM
LC99 (MCF7-CP): 51 µM
LC99 (MCF7): 57 µM

NC(=O)c1cc(COP(N)(=O)N(CCBr)CCBr)sc1[N+](=O)[O-] (stereo not drawn)
LC99 (B16): 1.4 µM
LC99 (HT-29 [1]): 0.73 µM
LC99 (HT-29 [2]): 0.33 µM
LC99 (MCF7-CP): 1.5 µM
LC99 (MCF7): 1.6 µM
Ratio [3]: 2.2

Cn1c(COP(=O)(N(CCCl)CCCl)N(CCCl)CCCl)ccc1[N+](=O)[O-]
LC99 (B16): 70 µM
LC99 (MCF7-CP): 245 µM
LC99 (MCF7): 205 µM
